Measured values as given in ChEMBL document CHEMBL3739273, “Synthesis, biological activity evaluation and molecular docking studies of novel coumarin substituted thiazolyl-3-aryl-pyrazole-4-carbaldehydes” (Bioorg Med Chem Lett, 2015).
Converted amounts (≈) assume the structure as drawn. The source made the active and inactive calls. The calls are words filed in the database; no cut-off is given here.

system: Bacillus cereus; assay: Bactericidal activity against Bacillus cereus ATCC 14579 after 24 hrs; assay type: functional; details: ATCC 14579, 24 h, read-out: MBC99.9
In short: (§1)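 MBC determined by a standard MBC protocol alongside the MIC, with values in µg/mL. Gentamycin sulfate and ampicillin were the references.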

Row | SMILES | MBC [µg/mL]
1 | O=Cc1cn(-c2nc(-c3cc4cc(Br)ccc4oc3=O)cs2)nc1-c1ccc(Cl)cc1 | 170 (≈ 332 µM)
2 | O=Cc1cn(-c2nc(-c3cc4cc(Cl)cc(Cl)c4oc3=O)cs2)nc1-c1ccc(Cl)cc1 | 220 (≈ 438 µM)

system: Klebsiella pneumoniae; assay: Antibacterial activity against Klebsiella pneumoniae ATCC 43816 assessed as growth inhibition at 100 ug/ml after 24 hrs by agar well diffusion method; assay type: functional; details: not given
In short: (§2)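 Agar well diffusion. Compounds were tested at 10, 20, 100, 200 and 300 µg/mL, and the zone of inhibition was measured in mm. Gentamycin sulfate was the reference drug.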

Row | SMILES | growth inhibition (GI)
3 | O=Cc1cn(-c2nc(-c3cc4cc(Br)ccc4oc3=O)cs2)nc1-c1ccc(Cl)cc1 | Active

system: HeLa; assay: Anticancer activity against human HeLa cells assessed as cell viability at 10 uM after 48 hrs by MTT assay; assay type: functional, cell-based; details: not given

Row | SMILES | growth inhibition (GI)
4 | O=Cc1cn(-c2nc(-c3cc4cc(Br)ccc4oc3=O)cs2)nc1-c1ccc(Cl)cc1 | Active

system: MCF7; assay: Anticancer activity against human MCF7 cells assessed as cell viability after 48 hrs by MTT assay; assay type: functional, cell-based; details: MCF7, 48 h
In short: (§3)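 MTT cytotoxicity assay in human DU-145 prostate, MCF-7 breast and HeLa cervical cancer cell lines. Doxorubicin was the reference drug.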

Row | SMILES | IC50 [µM]
5 | O=Cc1cn(-c2nc(-c3cc4cc(Br)ccc4oc3=O)cs2)nc1-c1ccc(Cl)cc1 | 85
6 | O=Cc1cn(-c2nc(-c3cc4cc(Cl)cc(Cl)c4oc3=O)cs2)nc1-c1ccc(Cl)cc1 | 21.7

system: Proteus vulgaris; assay: Antibacterial activity against Proteus vulgaris ATCC 13315 assessed as growth inhibition at 100 ug/ml after 24 hrs by agar well diffusion method; assay type: functional; details: not given; in short: as §2

Row | SMILES | growth inhibition (GI)
7 | O=Cc1cn(-c2nc(-c3cc4cc(Br)ccc4oc3=O)cs2)nc1-c1ccc(Cl)cc1 | Active

system: not listed separately; assay: n-Octanol-phosphate buffer partition coefficient, log P of the compound at pH 7.4 after 30 mins by shake flask method; assay type: physicochemical; details: not given
In short: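 Shake-flask partition between n-octanol and 50 mM phosphate buffer, pH 7.4. P calculated and expressed as logP.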

Row | SMILES | logD at 0.5 h
8 | O=Cc1cn(-c2nc(-c3cc4cc(Br)ccc4oc3=O)cs2)nc1-c1ccc(Cl)cc1 | 3.07
9 | O=Cc1cn(-c2nc(-c3cc4cc(Cl)cc(Cl)c4oc3=O)cs2)nc1-c1ccc(Cl)cc1 | 3

system: Staphylococcus aureus; assay: Antibacterial activity against methicillin-resistant Staphylococcus aureus NCTC 13616 after 24 hrs by microtiter plate method; assay type: functional; details: NCTC 13616, 24 h

Row | SMILES | MIC [µg/mL]
10 | O=Cc1cn(-c2nc(-c3cc4cc(Br)ccc4oc3=O)cs2)nc1-c1ccc(Cl)cc1 | 123 (≈ 240 µM)
11 | O=Cc1cn(-c2nc(-c3cc4cc(Cl)cc(Cl)c4oc3=O)cs2)nc1-c1ccc(Cl)cc1 | 112 (≈ 224 µM)

system: Staphylococcus aureus; assay: Antibacterial activity against methicillin-resistant Staphylococcus aureus NCTC 13616 assessed as growth inhibition at 100 ug/ml after 24 hrs by agar well diffusion method; assay type: functional, organism-based; details: not given
In short: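 Agar well diffusion assay with compounds applied to wells at several concentrations, including the 100 level reported here. The zone of inhibition was measured in mm. Gentamycin sulfate was the standard drug.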

Row | SMILES | growth inhibition (GI)
12 | O=Cc1cn(-c2nc(-c3cc4cc(Br)ccc4oc3=O)cs2)nc1-c1ccc(Cl)cc1 | Active
13 | O=Cc1cn(-c2nc(-c3cc4cc(Cl)cc(Cl)c4oc3=O)cs2)nc1-c1ccc(Cl)cc1 | Active

system: Proteus vulgaris; assay: Bactericidal activity against Proteus vulgaris ATCC 13315 after 24 hrs; assay type: functional; details: ATCC 13315, 24 h, read-out: MBC99.9; in short: as §1

Row | SMILES | MBC [µg/mL]
14 | O=Cc1cn(-c2nc(-c3cc4cc(Br)ccc4oc3=O)cs2)nc1-c1ccc(Cl)cc1 | 250 (≈ 488 µM)
15 | O=Cc1cn(-c2nc(-c3cc4cc(Cl)cc(Cl)c4oc3=O)cs2)nc1-c1ccc(Cl)cc1 | 225 (≈ 448 µM)

system: Klebsiella pneumoniae; assay: Bactericidal activity against Klebsiella pneumoniae ATCC 43816 after 24 hrs; assay type: functional; details: ATCC 43816, 24 h, read-out: MBC99.9; in short: as §1

Row | SMILES | MBC [µg/mL]
16 | O=Cc1cn(-c2nc(-c3cc4cc(Br)ccc4oc3=O)cs2)nc1-c1ccc(Cl)cc1 | 172 (≈ 335 µM)
17 | O=Cc1cn(-c2nc(-c3cc4cc(Cl)cc(Cl)c4oc3=O)cs2)nc1-c1ccc(Cl)cc1 | 155 (≈ 308 µM)

system: HeLa; assay: Anticancer activity against human HeLa cells assessed as cell viability after 48 hrs by MTT assay; assay type: functional, cell-based; details: not given; in short: as §3

Row | SMILES | IC50 [µM]
18 | O=Cc1cn(-c2nc(-c3cc4cc(Br)ccc4oc3=O)cs2)nc1-c1ccc(Cl)cc1 | 9.46
19 | O=Cc1cn(-c2nc(-c3cc4cc(Cl)cc(Cl)c4oc3=O)cs2)nc1-c1ccc(Cl)cc1 | 10.3

system: Bacillus spizizenii; assay: Antibacterial activity against Bacillus subtilis ATCC 6633 after 24 hrs by microtiter plate method; assay type: functional; details: ATCC 6633, 24 h
In short: (§4)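 Test concentrations reported in µg/mL. Gentamycin sulfate and ampicillin were the reference drugs.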

Row | SMILES | MIC [µg/mL]
20 | O=Cc1cn(-c2nc(-c3cc4cc(Br)ccc4oc3=O)cs2)nc1-c1ccc(Cl)cc1 | 120 (≈ 233 µM)
21 | O=Cc1cn(-c2nc(-c3cc4cc(Cl)cc(Cl)c4oc3=O)cs2)nc1-c1ccc(Cl)cc1 | 111 (≈ 220 µM)

system: Bacillus spizizenii; assay: Bactericidal activity against Bacillus subtilis ATCC 6633 after 24 hrs; assay type: functional; details: ATCC 6633, 24 h, read-out: MBC99.9; in short: as §1

Row | SMILES | MBC [µg/mL]
22 | O=Cc1cn(-c2nc(-c3cc4cc(Br)ccc4oc3=O)cs2)nc1-c1ccc(Cl)cc1 | 175 (≈ 341 µM)
23 | O=Cc1cn(-c2nc(-c3cc4cc(Cl)cc(Cl)c4oc3=O)cs2)nc1-c1ccc(Cl)cc1 | 165 (≈ 328 µM)

system: Klebsiella pneumoniae; assay: Antibacterial activity against Klebsiella pneumoniae ATCC 43816 after 24 hrs by microtiter plate method; assay type: functional; details: ATCC 43816, 24 h; in short: as §4

Row | SMILES | MIC [µg/mL]
24 | O=Cc1cn(-c2nc(-c3cc4cc(Br)ccc4oc3=O)cs2)nc1-c1ccc(Cl)cc1 | 115 (≈ 224 µM)
25 | O=Cc1cn(-c2nc(-c3cc4cc(Cl)cc(Cl)c4oc3=O)cs2)nc1-c1ccc(Cl)cc1 | 105 (≈ 209 µM)

system: Escherichia coli; assay: Antibacterial activity against Escherichia coli ATCC 8739 after 24 hrs by microtiter plate method; assay type: functional; details: ATCC 8739, 24 h; in short: as §4

Row | SMILES | MIC [µg/mL]
26 | O=Cc1cn(-c2nc(-c3cc4cc(Br)ccc4oc3=O)cs2)nc1-c1ccc(Cl)cc1 | 118 (≈ 229 µM)
27 | O=Cc1cn(-c2nc(-c3cc4cc(Cl)cc(Cl)c4oc3=O)cs2)nc1-c1ccc(Cl)cc1 | 111 (≈ 221 µM)

system: Escherichia coli; assay: Antibacterial activity against Escherichia coli ATCC 8739 assessed as growth inhibition at 100 ug/ml after 24 hrs by agar well diffusion method; assay type: functional; details: not given; in short: as §2

Row | SMILES | growth inhibition (GI)
28 | O=Cc1cn(-c2nc(-c3cc4cc(Br)ccc4oc3=O)cs2)nc1-c1ccc(Cl)cc1 | Active

system: Bacillus spizizenii; assay: Antibacterial activity against Bacillus subtilis ATCC 6633 assessed as growth inhibition at 100 ug/ml after 24 hrs by agar well diffusion method; assay type: functional, organism-based; details: not given; in short: as §2

Row | SMILES | growth inhibition (GI)
29 | O=Cc1cn(-c2nc(-c3cc4cc(Br)ccc4oc3=O)cs2)nc1-c1ccc(Cl)cc1 | Active
30 | O=Cc1cn(-c2nc(-c3cc4cc(Cl)cc(Cl)c4oc3=O)cs2)nc1-c1ccc(Cl)cc1 | Active

system: Proteus vulgaris; assay: Antibacterial activity against Proteus vulgaris ATCC 13315 after 24 hrs by microtiter plate method; assay type: functional; details: ATCC 13315, 24 h; in short: as §4

Row | SMILES | MIC [µg/mL]
31 | O=Cc1cn(-c2nc(-c3cc4cc(Br)ccc4oc3=O)cs2)nc1-c1ccc(Cl)cc1 | 128 (≈ 249 µM)
32 | O=Cc1cn(-c2nc(-c3cc4cc(Cl)cc(Cl)c4oc3=O)cs2)nc1-c1ccc(Cl)cc1 | 113 (≈ 225 µM)

system: Escherichia coli; assay: Bactericidal activity against Escherichia coli ATCC 8739 after 24 hrs; assay type: functional; details: ATCC 8739, 24 h, read-out: MBC99.9; in short: as §1

Row | SMILES | MBC [µg/mL]
33 | O=Cc1cn(-c2nc(-c3cc4cc(Br)ccc4oc3=O)cs2)nc1-c1ccc(Cl)cc1 | 230 (≈ 449 µM)
34 | O=Cc1cn(-c2nc(-c3cc4cc(Cl)cc(Cl)c4oc3=O)cs2)nc1-c1ccc(Cl)cc1 | 220 (≈ 438 µM)

system: not listed separately; assay: Anticancer activity against human DU145 cells assessed as cell viability after 48 hrs by MTT assay; assay type: functional, cell-based; details: DU-145, 48 h; in short: as §3

Row | SMILES | IC50 [µM]
35 | O=Cc1cn(-c2nc(-c3cc4cc(Br)ccc4oc3=O)cs2)nc1-c1ccc(Cl)cc1 | 22.3
36 | O=Cc1cn(-c2nc(-c3cc4cc(Cl)cc(Cl)c4oc3=O)cs2)nc1-c1ccc(Cl)cc1 | 30.9

system: Bacillus cereus; assay: Antibacterial activity against Bacillus cereus ATCC 14579 assessed as growth inhibition at 100 ug/ml after 24 hrs by agar well diffusion method; assay type: functional; details: not given; in short: as §2

Row | SMILES | growth inhibition (GI)
37 | O=Cc1cn(-c2nc(-c3cc4cc(Br)ccc4oc3=O)cs2)nc1-c1ccc(Cl)cc1 | Active
38 | O=Cc1cn(-c2nc(-c3cc4cc(Cl)cc(Cl)c4oc3=O)cs2)nc1-c1ccc(Cl)cc1 | Active

system: Bacillus cereus; assay: Antibacterial activity against Bacillus cereus ATCC 14579 after 24 hrs by microtiter plate method; assay type: functional; details: ATCC 14579, 24 h; in short: as §4

Row | SMILES | MIC [µg/mL]
39 | O=Cc1cn(-c2nc(-c3cc4cc(Br)ccc4oc3=O)cs2)nc1-c1ccc(Cl)cc1 | 115 (≈ 224 µM)
40 | O=Cc1cn(-c2nc(-c3cc4cc(Cl)cc(Cl)c4oc3=O)cs2)nc1-c1ccc(Cl)cc1 | 112 (≈ 223 µM)

target: T1, Cytochrome P450 2A6 (Homo sapiens, UniProt P11509); assay: Inhibition of human microsomal CYP2A6; assay type: ADME; details: not given
T1 sequence (P11509 whole entry): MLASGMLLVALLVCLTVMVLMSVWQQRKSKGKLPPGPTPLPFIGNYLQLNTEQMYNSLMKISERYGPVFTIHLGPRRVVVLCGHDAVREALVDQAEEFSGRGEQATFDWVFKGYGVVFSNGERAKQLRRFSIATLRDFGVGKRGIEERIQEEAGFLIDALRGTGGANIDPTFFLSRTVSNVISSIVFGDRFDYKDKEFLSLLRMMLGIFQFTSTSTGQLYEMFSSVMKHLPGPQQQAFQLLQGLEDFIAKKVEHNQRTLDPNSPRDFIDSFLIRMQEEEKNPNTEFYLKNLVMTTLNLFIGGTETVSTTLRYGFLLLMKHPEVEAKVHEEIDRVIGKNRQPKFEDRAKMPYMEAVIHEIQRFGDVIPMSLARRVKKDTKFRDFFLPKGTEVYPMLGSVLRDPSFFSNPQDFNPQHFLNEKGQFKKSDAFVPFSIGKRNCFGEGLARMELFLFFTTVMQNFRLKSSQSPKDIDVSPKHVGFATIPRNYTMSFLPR

Row | SMILES | Ki [µM]
41 | O=Cc1cn(-c2nc(-c3cc4cc(Br)ccc4oc3=O)cs2)nc1-c1ccc(Cl)cc1 | 0.0132
42 | O=Cc1cn(-c2nc(-c3cc4cc(Cl)cc(Cl)c4oc3=O)cs2)nc1-c1ccc(Cl)cc1 | 0.0027

system: Staphylococcus aureus; assay: Bactericidal activity against methicillin-resistant Staphylococcus aureus NCTC 13616 after 24 hrs; assay type: functional; details: NCTC 13616, 24 h, read-out: MBC99.9
In short: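 MBC determined by a standard MBC protocol run alongside the MIC determination. Gentamycin sulfate and ampicillin served as reference drugs.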

Row | SMILES | MBC [µg/mL]
43 | O=Cc1cn(-c2nc(-c3cc4cc(Br)ccc4oc3=O)cs2)nc1-c1ccc(Cl)cc1 | 185 (≈ 361 µM)
44 | O=Cc1cn(-c2nc(-c3cc4cc(Cl)cc(Cl)c4oc3=O)cs2)nc1-c1ccc(Cl)cc1 | 225 (≈ 448 µM)
